This note sets out measurements from ChEMBL document CHEMBL3593194, “BN/CC isosterism in borazaronaphthalenes towards phosphodiesterase 10A (PDE10A) inhibitors” (Bioorg Med Chem, 2015).

The structures appear in SMILES notation. Some results are limits rather than exact numbers.

As usually defined, the inhibition is the change of the read-out against control, counted positive when it falls. The low end stands for a weak effect, the high end for a strong effect. As usually defined, the IC50 is the concentration at which inhibition is half-maximal. A high value points to weaker potency in that assay.

The nature of series [1]: Intrinsic clearance in rat liver microsomes. Particulars: read-out: CLH (converted). Format: ADME.
For series [2], the target named is T1, cAMP and cAMP-inhibited cGMP 3',5'-cyclic phosphodiesterase 10A (Homo sapiens, UniProt Q9Y233). The series can be described thus: Inhibition of PDE10A (unknown origin) at 2 uM.
Series [3] deals with T1, cAMP and cAMP-inhibited cGMP 3',5'-cyclic phosphodiesterase 10A. Put plainly: Inhibition of PDE10A (unknown origin) at 10 uM. In outline: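 Potency against PDE10A is given as the concentration giving 50% inhibition (IC50, nM). Where no IC50 was obtained, the value is percent inhibition at 10 μM.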
Series [4] shares this target. The series can be described thus: Inhibition of PDE10A (unknown origin).

T1 sequence (Q9Y233 whole entry): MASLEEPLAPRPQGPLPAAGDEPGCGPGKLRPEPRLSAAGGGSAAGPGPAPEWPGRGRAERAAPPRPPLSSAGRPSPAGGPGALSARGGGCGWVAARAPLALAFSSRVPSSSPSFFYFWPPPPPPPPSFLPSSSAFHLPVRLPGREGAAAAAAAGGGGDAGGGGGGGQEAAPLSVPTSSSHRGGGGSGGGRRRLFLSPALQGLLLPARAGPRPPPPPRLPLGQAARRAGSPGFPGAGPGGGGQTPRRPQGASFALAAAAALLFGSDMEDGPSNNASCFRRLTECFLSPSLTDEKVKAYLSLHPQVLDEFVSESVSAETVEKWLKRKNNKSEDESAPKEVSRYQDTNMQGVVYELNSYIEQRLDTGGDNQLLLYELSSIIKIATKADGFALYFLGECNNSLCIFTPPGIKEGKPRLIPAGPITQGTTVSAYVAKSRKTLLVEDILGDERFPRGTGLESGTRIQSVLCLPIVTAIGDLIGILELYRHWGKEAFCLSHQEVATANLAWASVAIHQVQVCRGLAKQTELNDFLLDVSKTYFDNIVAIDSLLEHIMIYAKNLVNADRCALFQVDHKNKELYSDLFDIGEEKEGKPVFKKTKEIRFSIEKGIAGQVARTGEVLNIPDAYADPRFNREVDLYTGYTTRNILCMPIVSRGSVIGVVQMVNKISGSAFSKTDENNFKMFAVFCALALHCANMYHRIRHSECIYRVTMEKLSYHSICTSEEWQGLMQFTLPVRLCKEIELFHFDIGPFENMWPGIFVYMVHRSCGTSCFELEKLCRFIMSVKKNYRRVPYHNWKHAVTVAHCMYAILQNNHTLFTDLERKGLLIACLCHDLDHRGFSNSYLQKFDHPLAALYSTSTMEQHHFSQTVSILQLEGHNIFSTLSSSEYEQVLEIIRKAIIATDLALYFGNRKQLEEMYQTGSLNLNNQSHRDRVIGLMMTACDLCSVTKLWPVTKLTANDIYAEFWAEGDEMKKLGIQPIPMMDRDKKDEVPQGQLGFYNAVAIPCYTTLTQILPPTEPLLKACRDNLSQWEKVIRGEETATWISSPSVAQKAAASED

For the compound `CN(C(=O)c1ccncc1)c1ccc(OCc2ccc3ccccc3n2)cc1`, the CLint scaled in series [1] was 15 mL/min/kg.

For `CN(C(=O)c1ccc2ncsc2c1)c1ccc(OCc2ccc3ccccc3n2)cc1`, in series [1], the CLint scaled was 31.7 mL/min/kg.

Consider `CN(C(=O)c1ccncc1)c1ccc(OCc2ccc3ccccc3c2)cc1`, for which the CLint scaled in series [1] is 75 mL/min/kg. The inhibition in series [2] worked out at 2%.

Consider `CN(C(=O)c1cc(-c2ccccn2)[nH]n1)c1ccc(OCc2ccc3ccccc3c2)cc1`, for which the CLint scaled in series [1] is 30 mL/min/kg. For the same compound, in series [3], the inhibition was found to be 4%.

Regarding `CN(C(=O)c1cc(-c2ccccc2)n[nH]1)c1ccc(OCB2C=Cc3ccccc3N2)cc1`, 1800 nM corresponded to half-maximal inhibition in series [4] (IC50). Moreover, the CLint scaled in series [1] was 5.67 mL/min/kg.

With `CN(C(=O)c1cc(-c2ccccn2)n[nH]1)c1ccc(OCc2ccc3ccccc3n2)cc1`, the CLint scaled in series [1] is 35 mL/min/kg.

Turning to `CN(C(=O)c1cc(-c2ccccc2)n[nH]1)c1ccc(OCc2ccc3ccccc3c2)cc1`, the CLint scaled in series [1] was 6.83 mL/min/kg. This compound returned an inhibition in series [3] of 3%.

As for `CN(C(=O)c1csc(-c2cccnc2)n1)c1ccc(OCc2ccc3ccccc3n2)cc1`, the 50% inhibitory concentration (IC50) in series [4] is 170 nM. Moreover, in series [1], the CLint scaled was above 283 mL/min/kg.

Consider `CN(C(=O)c1csc(-c2cccnc2)n1)c1ccc(OCB2C=Cc3ccccc3N2)cc1`, for which, in series [4], the IC50 is 330 nM. Further, the CLint scaled in series [1] is above 283 mL/min/kg.

On to `Cn1cc(-c2ccncc2)c(-c2ccc(OCc3ccc4ccccc4n3)cc2)n1` [MARDEPODECT], for which the CLint scaled in series [1] is 31.7 mL/min/kg.

As for `Cn1cc(-c2ccncc2)c(-c2ccc(OCc3ccc4ccccc4c3)cc2)n1`, the CLint scaled in series [1] is 83.3 mL/min/kg. In series [3], this compound came in with an inhibition of 25%.

With `Cn1cc(-c2ccncc2)c(-c2ccc(OCB3C=Cc4ccccc4N3)cc2)n1`, the CLint scaled in series [1] is 41.7 mL/min/kg. The same compound displayed an inhibition in series [3] of 48%.

With `CN(C(=O)c1ccc2ncsc2c1)c1ccc(OCc2ccc3ccccc3c2)cc1`, the CLint scaled in series [1] is 48.3 mL/min/kg. Besides, the inhibition in series [3] is 5%.

Compound `CN(C(=O)c1cc(-c2ccccn2)[nH]n1)c1ccc(OCB2C=Cc3ccccc3N2)cc1` gave an IC50 in series [4] of 64 nM. Also, the CLint scaled in series [1] was 25 mL/min/kg.

For `CN(C(=O)c1csc(-c2cccnc2)n1)c1ccc(OCc2ccc3ccccc3c2)cc1`, the CLint scaled in series [1] is above 283 mL/min/kg. In series [3], this compound had an inhibition of 2%.

As for `CN(C(=O)c1cc(-c2ccccc2)n[nH]1)c1ccc(OCc2ccc3ccccc3n2)cc1`, in series [1], the CLint scaled was 21.7 mL/min/kg.

In the case of `CN(C(=O)c1ccc2ncsc2c1)c1ccc(OCB2C=Cc3ccccc3N2)cc1`, the CLint scaled in series [1] is 73.3 mL/min/kg. Also, in series [3], the inhibition amounted to 45%.

With `CN(C(=O)c1ccncc1)c1ccc(OCB2C=Cc3ccccc3N2)cc1`, the CLint scaled in series [1] was 115 mL/min/kg. This compound came in with an inhibition in series [3] of 11%.
